Source: ChEMBL document CHEMBL1127686, “Synthesis of selective non-Ca(2+)-mobilizing inhibitors of D-myo-inositol 1,4,5-trisphosphate 5-phosphatase” (J Med Chem, 1994)
“And” between values parts separate entries of the source, which are not always exact repeats. Identical values can stand only once. Blank lines part the entries; values can stand above or below the compound they belong to.

Experiments:
[1] = Tested for binding affinity against Ins(1,4,5)-P3 5-phosphatase; set-up: species or system Homo sapiens
[2] = Tested for binding affinity against human erythrocyte 5-phosphatase
[3] = Competitive inhibition of Inositol 1,4,5-trisphosphate 5-phosphatase; set-up: species or system Homo sapiens
[4] = Binding affinity for Inositol 1,4,5-trisphosphate kinase
Outline: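 Crude rat brain Ins(1,4,5)P3 3-kinase; inhibition of [3H]Ins(1,4,5)P3 phosphorylation measured; Km for Ins(1,4,5)P3 0.6 μM; Ki determined by a previously described method.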

[5] = (§1) Competitive inhibition of human erythrocyte membrane Ins(1,4,5)P3 5-phosphatase
Outline: (§2)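 Ins(1,4,5)P3 5-phosphatase from human erythrocyte membrane; Ki determined by a previously described method, taken as the mean of at least three experiments.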

Homo sapiens [6] = organism: Homo sapiens; assay: Tested for Ca+2 potency in human neuroblastoma cells; format: functional
Outline: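 Ca2+ release from intracellular stores measured in electrically permeabilized human neuroblastoma cells; potency expressed as EC50.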

Homo sapiens [7] = organism: Homo sapiens; assay: as §1; outline: as §2

SMILES: OC1C(O)C(OP(O)(O)=S)C(OP(O)(O)=S)C(O)C1OP(O)(O)=S (configuration not stated)
- Ki [1]: 0.5 µM

SMILES: OC1C(OP(O)(O)=S)C(O)C(OP(O)(O)=S)C(O)C1OP(O)(O)=S (configuration not stated)
- Ki [1]: 0.43 µM

- Ki [2]: 350 µM and 978 µM
SMILES: O=C(O)C(COP(=O)(O)O)OP(=O)(O)O (configuration not stated)

- Ki [3]: 45 µM
SMILES: O=P(O)(O)O[C@H]1[C@H](O)[C@@H](OP(=O)(O)O)[C@H](O)[C@@H](OP(=O)(O)O)[C@H]1O

SMILES: OC1C(O)C(OP(O)(O)=S)C(OP(O)(O)=S)C(O)C1OP(O)(O)=S (stereo in doubt)
- Ki [4]: 1.46 µM
- Ki [5]: 1.7 µM

SMILES: OC1C(O)C(OP(O)(O)=S)C(OP(O)(O)=S)C(O)C1OP(O)(O)=S (stereo in doubt; 24)
- Ki [4]: 247 µM
- Ki [2]: 0.3 µM

- Ki [3]: 39 µM
- Ki [2]: 124 µM
- EC50 (Homo sapiens [6]): 0.12 µM
- Km (Homo sapiens [7]): 40 µM
SMILES: O=P(O)(O)O[C@@H]1[C@H](O)[C@H](O)[C@@H](OP(=O)(O)O)[C@H](OP(=O)(O)O)[C@H]1O [INS(1,4,5)P3]
